# Biological target: GABA-A receptor; anion channel
# Experiment: In vitro inhibition of 3[H]Diazepam binding to Benzodiazepine receptor from rat cerebral cortical membranes; value ranges from 4-12 nM
# Type: cell membranes, Membrane
row,Compound,IC50 [nM]
1,S=C=Nc1cc2c3ccccc3nc-2c[nH]1,4

# Biological target: GABA-A receptor; anion channel
# Experiment: In vitro inhibition of 3[H]Diazepam binding to Benzodiazepine receptor from rat cerebral cortical membranes
# Type: cell membranes, Membrane
# Outline: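 Rat cerebral cortex (decapitation) homogenized in 50 mM Tris-HCl pH 7.4, spun 20000g 20 min at 4 °C, washed three times, resuspended in 50 volumes buffer. Incubated with [3H]diazepam (final 2 nM) at 4 °C for 120 min, then filtered on GF/B with ice-cold buffer washes. Nonspecific binding taken with 10 μM flunitrazepam. IC50 from Hill plots, at least six inhibitor concentrations, mean of three or more experiments.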
row,Compound,IC50 [nM]
1,CC(C)(C)OC(=O)c1cc2c3ccccc3nc-2c[nH]1,10
2,COC(=O)c1cc2c3ccccc3n3c(=O)ccc(n1)c23,100
3,CCOC(=O)c1cc2c(cn1)[nH]c1ccccc12,5
4,CCCCOc1cc2c(cn1)[nH]c1ccccc12,98
5,CCc1nc(C(=O)OC)cc2c1[nH]c1ccccc12,7540
6,c1ccc2c(c1)[nH]c1c2ccc2[nH]c3ccccc3c21,1970
7,CCOC(=O)c1cc2c(cn1)oc1ccccc12,9200
8,CCCC(=O)c1cc2c(cn1)[nH]c1ccccc12,2.8
9,CCc1nc2c3ccccc3[nH]c2c2c1[nH]c1ccccc12,285
10,CCOC(=O)c1cc2c3ccccc3c(N=O)c-2c[nH]1,5000
11,Cc1nccc2c1[nH]c1ccccc12 [HARMAN],12400
12,CCCCc1cc2c(cn1)[nH]c1ccccc12,245
13,Cc1ccc2c(c1)[nH]c1c3c4ccccc4nc-3c[nH]c12,10
14,COC(=O)c1cc2c3ccccc3n(C(C)=O)c2cn1,9
15,CCOC(=O)c1cc2c(cn1)nc(O)c1ccccc12,2400
16,CCOC(=O)c1cc2c(cn1)sc1ccccc12,1700
17,C[n+]1cc2[nH]c3ccccc3c2c2[nH]c3ccccc3c21,4660
18,CC(C)Oc1cc2c(cn1)[nH]c1ccccc12,500
19,COC(=O)c1cc2[nH]c3ccccc3c2cn1,653
20,CCOC(=O)c1cc2c(cn1)Cc1ccccc1-2,680
21,Cc1cccc2[nH]c3c4c5ccccc5nc-4c[nH]c3c12,6860
22,CC(C)(C)COC(=O)c1cc2c3ccccc3nc-2c[nH]1,750
